Measured values reported in ChEMBL document CHEMBL1212834, “Pyrido[2,3-b]pyrazines, discovery of TRPV1 antagonists with reduced potential for the formation of reactive metabolites” (Bioorg Med Chem Lett, 2010).
Calls of active or inactive are those of the source. No cut-off for these calls is given here.

What was measured:
[1] = biological target: Transient receptor potential cation channel subfamily V member 1 (Homo sapiens, UniProt Q8NER1); experiment: Antagonist activity at human TRPV1 assessed as inhibition of capsaicin-induced receptor activation by FLIPR assay; assay type: functional
Sequence of Transient receptor potential cation channel subfamily V member 1 (Homo sapiens, UniProt Q8NER1) (Q8NER1 whole entry): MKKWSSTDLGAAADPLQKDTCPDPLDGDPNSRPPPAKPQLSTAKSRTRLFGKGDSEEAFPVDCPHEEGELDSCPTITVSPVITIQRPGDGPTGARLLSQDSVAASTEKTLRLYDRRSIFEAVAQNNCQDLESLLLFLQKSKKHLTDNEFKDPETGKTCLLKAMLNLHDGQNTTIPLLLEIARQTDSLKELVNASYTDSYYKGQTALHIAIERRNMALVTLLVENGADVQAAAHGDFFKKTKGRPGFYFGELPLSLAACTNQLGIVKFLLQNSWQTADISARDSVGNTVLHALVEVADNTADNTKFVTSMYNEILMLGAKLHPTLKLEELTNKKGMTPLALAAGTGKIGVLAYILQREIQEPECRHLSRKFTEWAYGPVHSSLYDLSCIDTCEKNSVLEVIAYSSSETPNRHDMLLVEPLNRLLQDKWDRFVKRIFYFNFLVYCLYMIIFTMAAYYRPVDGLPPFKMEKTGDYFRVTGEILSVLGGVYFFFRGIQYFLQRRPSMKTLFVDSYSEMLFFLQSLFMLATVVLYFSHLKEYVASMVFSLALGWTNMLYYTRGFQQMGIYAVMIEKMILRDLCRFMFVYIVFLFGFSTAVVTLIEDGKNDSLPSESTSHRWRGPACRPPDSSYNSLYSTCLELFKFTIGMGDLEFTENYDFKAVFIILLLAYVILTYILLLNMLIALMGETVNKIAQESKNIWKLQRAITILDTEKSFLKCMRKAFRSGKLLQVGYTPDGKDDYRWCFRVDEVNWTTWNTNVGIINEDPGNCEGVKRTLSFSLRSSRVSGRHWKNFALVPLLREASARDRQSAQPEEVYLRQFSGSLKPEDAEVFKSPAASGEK
In short: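 Human TRPV1 activated by capsaicin; inhibition read by FLIPR. IC50 is the mean of ≥3 experiments.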

[2] = biological target: Transient receptor potential cation channel subfamily V member 1 (Rattus norvegicus, UniProt O35433); assay type: functional, tissue-based, Sprague-Dawley, Dorsal root ganglion
Sequence of Transient receptor potential cation channel subfamily V member 1 (Rattus norvegicus, UniProt O35433) (O35433 whole entry): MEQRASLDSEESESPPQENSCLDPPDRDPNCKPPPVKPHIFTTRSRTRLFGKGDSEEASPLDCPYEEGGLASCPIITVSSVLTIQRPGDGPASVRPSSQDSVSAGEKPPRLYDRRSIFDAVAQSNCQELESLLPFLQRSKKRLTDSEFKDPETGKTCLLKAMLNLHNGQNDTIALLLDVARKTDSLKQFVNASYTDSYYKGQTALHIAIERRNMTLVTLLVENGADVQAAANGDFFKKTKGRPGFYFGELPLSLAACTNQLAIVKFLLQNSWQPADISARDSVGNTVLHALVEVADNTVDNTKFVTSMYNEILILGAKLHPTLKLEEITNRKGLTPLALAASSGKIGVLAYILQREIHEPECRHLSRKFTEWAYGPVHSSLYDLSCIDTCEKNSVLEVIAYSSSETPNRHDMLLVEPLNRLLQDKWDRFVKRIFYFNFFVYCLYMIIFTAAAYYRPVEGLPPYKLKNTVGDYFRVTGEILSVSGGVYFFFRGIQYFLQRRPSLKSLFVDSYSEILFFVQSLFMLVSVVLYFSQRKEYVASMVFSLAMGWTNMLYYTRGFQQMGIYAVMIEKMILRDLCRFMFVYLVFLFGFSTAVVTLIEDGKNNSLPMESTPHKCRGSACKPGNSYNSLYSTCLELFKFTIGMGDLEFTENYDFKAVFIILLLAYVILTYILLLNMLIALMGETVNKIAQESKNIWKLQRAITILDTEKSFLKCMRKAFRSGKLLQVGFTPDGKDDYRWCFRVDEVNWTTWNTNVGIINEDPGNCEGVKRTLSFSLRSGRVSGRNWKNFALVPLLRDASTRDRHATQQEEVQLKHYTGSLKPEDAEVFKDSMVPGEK

[3] = Metabolic stability in rat liver microsomes assessed as compound remaining after 10 min; assay type: ADME, Microsome; details: read-out: Stability
[4] = test system: Rattus norvegicus; experiment: Antiinflammatory activity in Sprague-Dawley rat assessed as inhibition of carrageenan-induced thermal hyperalgesia at 3 mg/kg, po administered 3.5 hrs after carrageenan challenge measured after 5 hrs; assay type: functional
In short: (§1)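 Rat carrageenan-induced thermal hyperalgesia. Dosed orally as a suspension in 0.5% methocel; % inhibition reported at each dose.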

[5] = test system: Liver microsomes; experiment: Metabolic stability in human liver microsomes assessed per mg of protein after 1 hr
[6] = species: Rattus norvegicus; details: 20 mg/kg
[7] = test system: Rattus norvegicus; experiment: Antiinflammatory activity in Sprague-Dawley rat assessed as inhibition of carrageenan-induced thermal hyperalgesia at 1 mg/kg, po administered 3.5 hrs after carrageenan challenge measured after 5 hrs; assay type: functional; in short: as §1
[8] = test system: Rattus norvegicus; experiment: Plasma concentration in Sprague-Dawley rat carrageenan-induced thermal hyperalgesia model at 1 mg/kg, po; assay type: ADME, organism-based; design: dose 1 mg/kg, route oral; details: in vivo
In short: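 Plasma sampled immediately after the carrageenan thermal hyperalgesia experiment, following oral dosing as a suspension in 0.5% methocel.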

[9] = test system: Rattus norvegicus; experiment: Plasma concentration in Sprague-Dawley rat carrageenan-induced thermal hyperalgesia model at 3 mg/kg, po; assay type: ADME, organism-based; design: dose 3 mg/kg, route oral; details: in vivo
In short: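 Rats given compound orally as a suspension in 0.5% methocel in the carrageenan-induced thermal hyperalgesia model. Plasma sampled immediately after the CITH experiment.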

[10] = Inhibition of MAOB
[11] = test system: Rattus norvegicus; experiment: Antiinflammatory activity in Sprague-Dawley rat assessed as inhibition of carrageenan-induced thermal hyperalgesia at 0.3 mg/kg, po administered 3.5 hrs after carrageenan challenge measured after 5 hrs; assay type: functional; in short: as §1

IC50 [1] [nM] | IC50 [2] | Structure (SMILES) | also measured
4.4 | – | FC(F)(F)c1cnc(Nc2ccnc3nc(-c4ncccc4C(F)(F)F)ccc23)nc1 | IC50 ([2]; read-out: IC50): 4.6 nM; remaining at 10 min [3]: 100%; inhibition in vivo at 3 mg/kg [4]: 78%; Stability [5]: 204 pmol
12 | Not Active | FC(F)(F)c1ccc(Nc2ccnc3nc(-c4ncsc4C(F)(F)F)ccc23)nc1 | remaining at 10 min [3]: 100%; Stability [5]: 356 pmol
5.5 | – | FC(F)(F)c1cnc(Nc2ccnc3nc(-c4ncccc4C(F)(F)F)ccc23)cn1 | IC50 ([2]; read-out: IC50): 6.3 nM
13 | Not Active | NC(=O)c1ccnc(-c2ccc3c(Nc4ccc(C(F)(F)F)cn4)ccnc3n2)c1C(F)(F)F | –
– | – | COc1ccc2cc([C@H](C)C(=O)O)ccc2c1 | inhibition [6]: Active
48.7 | Not Active | NC(=O)c1nc(Nc2ccnc3nc(-c4ncccc4C(F)(F)F)ccc23)ncc1C(F)(F)F | –
134 | Not Active | FC(F)(F)c1ccc(Nc2ccnc3nc(-c4ncncc4C(F)(F)F)ccc23)nc1 | –
47 | Not Active | FC(F)(F)c1csc(Nc2ccnc3nc(-c4ncccc4C(F)(F)F)ccc23)n1 | –
– | – | FC(F)(F)c1ccc(Nc2ccnc3nc(-c4ncccc4C(F)(F)F)ccc23)nc1 | IC50 ([2]; read-out: IC50): 3.2 nM; remaining at 10 min [3]: 100%; inhibition in vivo at 1 mg/kg [7]: 66%; inhibition in vivo at 3 mg/kg [4]: 115%; concentration [8]: 300 nM; concentration [9]: 1400 nM; INH [10]: 2.2 nM; Stability [5]: 169 pmol
0.2 | Not Active | FC(F)(F)c1ccc(Nc2ccnc3nc(-c4ncccc4C(F)(F)F)cnc23)nc1 | remaining at 10 min [3]: 100%; inhibition in vivo at 3 mg/kg [4]: 134%; inhibition in vivo at 0.3 mg/kg [11]: 85%; Stability [5]: < 5 pmol
27 | Not Active | O=C(O)c1cnc(-c2cnc3c(Nc4ccc(C(F)(F)F)cn4)ccnc3n2)c(C(F)(F)F)c1 | –
81 | Not Active | FC(F)(F)c1cnc(Nc2ccnc3nc(-c4ncccc4C(F)(F)F)ccc23)nc1Cl | –
15 | Not Active | N#Cc1cnc(-c2cnc3c(Nc4ccc(C(F)(F)F)cn4)ccnc3n2)c(C(F)(F)F)c1 | –
30 | Not Active | FC(F)(F)c1ccc(Nc2ccnc3nc(-c4ncc(Br)cc4C(F)(F)F)cnc23)nc1 | –
– | – | C[C@@H]1CN(c2ncccc2C(F)(F)F)CCN1C(=O)Nc1ccc(C(F)(F)F)cc1 | INH [10]: 17 nM
8.4 | – | FC(F)(F)c1ccc(Nc2ccnc3nc(-c4nnccc4C(F)(F)F)ccc23)nc1 | IC50 ([2]; read-out: IC50): 7.1 nM
25.4 | Not Active | N#Cc1nc(Nc2ccnc3nc(-c4ncccc4C(F)(F)F)ccc23)ncc1C(F)(F)F | –
1450 | Not Active | O=C(O)c1nc(Nc2ccnc3nc(-c4ncccc4C(F)(F)F)ccc23)ncc1C(F)(F)F | –
607 | Not Active | O=C(O)c1ccnc(-c2ccc3c(Nc4ccc(C(F)(F)F)cn4)ccnc3n2)c1C(F)(F)F | –
161 | Not Active | FC(F)(F)c1ccc(Nc2ccnc3nc(-c4ccncc4C(F)(F)F)ccc23)nc1 | –
